The record followed here is ChEMBL document CHEMBL1687798, “In vitro mitochondrial toxicity of metacavir, a new nucleoside reverse transcriptase inhibitor for treatment of hepatitis B virus” (Antimicrob Agents Chemother, 2010).

Where only a bound is given, the exact number is not on record here.

Common to all, as to type: cell-based
The test system of data set [1] is HepG2. In words: Cytotoxicity against human HepG2 cells assessed as inhibition of mitochondrial respiratory chain complex I activity at 50 uM after 15 days relative to control. To be noted: hepg2, 360 h.
Data set [2] deals with HepG2. The data set is described as follows: Cytotoxicity against human HepG2 cells assessed as increase in extracellular lactate secretion at 50 uM after 15 days relative to control. The note with it: hepg2, 360 h. A digest of the protocol: (§1)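 Extracellular lactate in HepG2 culture medium measured with a lactic acid kit after 15 days of exposure. Medium and drug renewed every 3 days. Expressed as mg lactic acid per 10⁶ cells, then as percent of 0.1% DMSO vehicle control. n = 3.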

Data set [3] relates to HepG2. In words: Cytotoxicity against human HepG2 cells assessed as reduction in viable cells at 50 uM after 15 days by trypan blue dye exclusion assay relative to control. To be noted: hepg2, 360 h. A digest of the protocol:
(§2)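 HepG2 cells seeded at 5 × 10⁵/ml in MEM with 10% FBS and 1 mM pyruvate. Exposed for 6, 9 and 15 days, with medium and drug renewed every 3 days. Viable cells counted by trypan blue exclusion on a hemocytometer and expressed as percent of 0.1% DMSO control; three independent experiments.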

The test system of data set [4] is HepG2. In words: Cytotoxicity against human HepG2 cells assessed as inhibition of mitochondrial respiratory chain complex II activity at 50 uM after 15 days relative to control. To be noted: hepg2, 360 h.
The test system of data set [5] is HepG2. In words: Cytotoxicity against human HepG2 cells assessed as reduction in mitochondrial DNA content at 50 uM after 15 days by RT-PCR method relative to control. The arrangement: scale not given: the % may be the effect or the level left. The note with it: hepg2, 360 h. A digest of the protocol: (§3)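 Total DNA extracted from HepG2 cells after 15-day exposure. Cells reseeded every 5 days; compounds added from 1,000× DMSO stocks, final DMSO 0.1%. Cytochrome b and actin copies measured by TaqMan real-time PCR against plasmid standard curves, 45 cycles. mtDNA/nDNA ratio expressed as percent of DMSO control; three independent experiments.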

Data set [6] relates to HepG2. The data set is described as follows: Cytotoxicity against human HepG2 cells assessed as slight increase in mitochondrial size at 50 uM after 15 days by electron microscopy relative to control. To be noted: hepg2, 360 h. A digest of the protocol: (§4)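 HepG2 cells exposed 15 days, then fixed in 2.5% glutaraldehyde 1 h, postfixed in 1% osmium tetroxide 1 h, dehydrated through graded ethanol and propylene oxide, Epon-embedded, sectioned, and stained with uranyl acetate and lead citrate. Examined by transmission EM; >10 fields per treatment at low or high magnification; three independent experiments. DMSO 0.1% vehicle control.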

Data set [7] relates to HepG2. The data set is described as follows: Cytotoxicity against human HepG2 cells assessed as reduction in viable cells at 50 uM after 6 days by trypan blue dye exclusion assay relative to control. The note with it: hepg2, 144 h. A digest of the protocol:
as §2

Data set [8] concerns HepG2. The data set is described as follows: Cytotoxicity against human HepG2 cells assessed as inhibition of mitochondrial respiratory chain complex III activity at 50 uM after 15 days relative to control. To be noted: hepg2, 360 h.
Data set [9] relates to HepG2. The data set is described as follows: Cytotoxicity against human HepG2 cells assessed as inhibition of mitochondrial respiratory chain complex IV activity at 50 uM after 15 days relative to control. The note with it: hepg2, 360 h.
Data set [10] relates to HepG2. In words: Cytotoxicity against human HepG2 cells assessed as reduction in viable cells upto 250 uM after 15 days by trypan blue dye exclusion assay relative to control. The note with it: hepg2, 360 h. A digest of the protocol: as §2
Data set [11] has as its system HepG2. The data set is described as follows: Cytotoxicity against human HepG2 cells assessed as mitochondrial swelling at 250 uM after 15 days by electron microscopy relative to control. To be noted: hepg2, 360 h. A digest of the protocol:
as §4

Data set [12] relates to HepG2. In words: Cytotoxicity against human HepG2 cells assessed as lipid droplet formation at 250 uM after 15 days by electron microscopy relative to control. To be noted: hepg2, 360 h. A digest of the protocol:
as §4

Data set [13] concerns HepG2. The data set is described as follows: Cytotoxicity against human HepG2 cells assessed as inhibition of mitochondrial respiratory chain complex II activity at 250 uM after 15 days relative to control. To be noted: hepg2, 360 h.
Data set [14] deals with HepG2. In words: Cytotoxicity against human HepG2 cells assessed as inhibition of mitochondrial respiratory chain complex III activity after 15 days relative to control. The note with it: hepg2, 360 h.
Data set [15] concerns HepG2. The data set is described as follows: Cytotoxicity against human HepG2 cells assessed as inhibition of mitochondrial respiratory chain complex IV activity at 250 uM after 15 days relative to control. To be noted: hepg2, 360 h.
The test system of data set [16] is HepG2. The data set is described as follows: Cytotoxicity against human HepG2 cells assessed as inhibition of mitochondrial respiratory chain complex I activity at 10 uM after 15 days relative to control. To be noted: hepg2, 360 h.
The subject of data set [17] is HepG2. The data set is described as follows: Cytotoxicity against human HepG2 cells assessed as inhibition of mitochondrial respiratory chain complex II activity at 10 uM after 15 days relative to control. The note with it: hepg2, 360 h.
Data set [18] concerns HepG2. The data set is described as follows: Cytotoxicity against human HepG2 cells assessed as inhibition of mitochondrial respiratory chain complex IV activity at 10 uM after 15 days relative to control. The note with it: hepg2, 360 h.
The test system of data set [19] is HepG2. The data set is described as follows: Cytotoxicity against human HepG2 cells assessed as inhibition of mitochondrial respiratory chain complex I activity after 15 days relative to control. To be noted: hepg2, 360 h.
For data set [20], the system named is HepG2. In words: Cytotoxicity against human HepG2 cells assessed as reduction in mitochondrial DNA content at 10 uM after 15 days by RT-PCR method relative to control. Also noted: scale not given: the % may be the effect or the level left. The note with it: hepg2, 360 h. A digest of the protocol:
as §3

The test system of data set [21] is HepG2. In words: Cytotoxicity against human HepG2 cells assessed as inhibition of mitochondrial respiratory chain complex II activity after 15 days relative to control. The note with it: hepg2, 360 h.
Data set [22] concerns HepG2. The data set is described as follows: Cytotoxicity against human HepG2 cells assessed as inhibition of mitochondrial respiratory chain complex I activity at 250 uM after 15 days relative to control. To be noted: hepg2, 360 h.
Data set [23] has as its system HepG2. The data set is described as follows: Cytotoxicity against human HepG2 cells assessed as inhibition of mitochondrial respiratory chain complex III activity at 250 uM after 15 days relative to control. To be noted: hepg2, 360 h.
The test system of data set [24] is HepG2. In words: Cytotoxicity against human HepG2 cells assessed as increase in extracellular lactate secretion at 10 to 250 uM after 15 days relative to control. To be noted: hepg2, 360 h. A digest of the protocol: as §1
In data set [25] the test system is HepG2. In words: Cytotoxicity against human HepG2 cells assessed as inhibition of mitochondrial respiratory chain complex IV activity after 15 days relative to control. To be noted: hepg2, 360 h.
The subject of data set [26] is HepG2. In words: Cytotoxicity against human HepG2 cells assessed as reduction in mitochondrial DNA content at 250 uM after 15 days by RT-PCR method relative to control. The arrangement: scale not given: the % may be the effect or the level left. The note with it: hepg2, 360 h. A digest of the protocol:
as §3

For data set [27], the system named is HepG2. In words: Cytotoxicity against human HepG2 cells assessed as inhibition of mitochondrial respiratory chain complex III activity at 10 uM after 15 days relative to control. To be noted: hepg2, 360 h.
Data set [28] concerns HepG2. In words: Cytotoxicity against human HepG2 cells assessed as mitochondrial swelling at 10 uM after 15 days by electron microscopy relative to control. To be noted: hepg2, 360 h. A digest of the protocol: as §4
The test system of data set [29] is HepG2. The data set is described as follows: Cytotoxicity against human HepG2 cells assessed as disrupted mitochondrial cristae at 10 uM after 15 days by electron microscopy relative to control. The note with it: hepg2, 360 h. A digest of the protocol:
as §4

The test system of data set [30] is HepG2. The data set is described as follows: Cytotoxicity against human HepG2 cells assessed as reduction in viable cells at 10 uM after 15 days by trypan blue dye exclusion assay relative to control. To be noted: hepg2, 360 h. A digest of the protocol:
as §2

Data set [31] has as its system HepG2. The data set is described as follows: Cytotoxicity against human HepG2 cells assessed as increase in extracellular lactate secretion at 10 uM after 15 days relative to control. The note with it: hepg2, 360 h. A digest of the protocol:
as §1

Consider `Cc1cn([C@H]2C[C@H](N=[N+]=[N-])[C@@H](CO)O2)c(=O)[nH]c1=O` [ZIDOVUDINE], for which the Activity result in [1] was “Toxic”; in data set [2], 300%; in [3], 60%; in [4], “Toxic”; in [5] it was “Non-toxic”; in [6], “Toxic”. Besides, the Activity result in data set [7], in [8] and in [9] was “Toxic” each time.
For `COc1nc(N)nc2c1ncn2[C@H]1CC[C@@H](CO)O1` [METACAVIR], the Activity result in data set [10] is listed as “Non-toxic”; in data set [1] it was “Toxic”; in [11] it was “Toxic”; in data set [12], “Toxic”; in data set [13], “Toxic”; in [14] it was “Dose-dependent effect”. In addition, the Activity result in data set [15] is “Toxic”; in data set [16], “Non-toxic”; in [17] it was “Non-toxic”; in data set [4] it was “Non-toxic”; in [18], “Non-toxic”; in [19], “Dose-dependent effect”. Further, the Activity entry in data set [20] was “Non-toxic”; in data set [21], “Dose-dependent effect”; in data set [22], “Toxic”; in data set [5], 80%; in [23], “Toxic”; in data set [24], “Non-toxic”. The Activity entry in data set [25] is given as “Dose-dependent effect”; in [26], 60%; in data set [27], “Non-toxic”; in data set [8], “Toxic”; in data set [9], “Toxic”.
As to `Nc1ccn([C@H]2CC[C@@H](CO)O2)c(=O)n1` [ZALCITABINE], the Activity result is on record as “Toxic” in [28]; “Toxic” in [29]; “Toxic” in [16]; “Toxic” in data set [17]; “Toxic” in [18]; 3% in data set [20]. The Activity in data set [30] is under 30%; in data set [31], 170%; in data set [27] it was “Toxic”.
